Results: ChEMBL document CHEMBL4219135, “Discovery of Hydrolysis-Resistant Isoindoline N-Acyl Amino Acid Analogues that Stimulate Mitochondrial Respiration” (J Med Chem, 2018)
Calls of active or inactive are those of the source. The rule behind the calls is not given here. Where a SMILES comes first, the peptide text is derived from it. The star is where a group is joined. Oleoyl = CCCCCCCC/C=C\CCCCCCCC(=O)*

Key:
[1] = molecular target: T1, N-fatty-acyl-amino acid synthase/hydrolase PM20D1 (Mus musculus, UniProt Q8C165); experiment: Metabolic stability assessed as recombinant mouse 6xHis/FLAG-tagged PM20D1-mediated hydrolysis by measuring parent compound remaining at 100 nmol after 1 hr by LC-MS method; format: ADME; details: in the assay text read “at 10 nmol” for “at 100 nmol”
T1 sequence (Q8C165 whole entry): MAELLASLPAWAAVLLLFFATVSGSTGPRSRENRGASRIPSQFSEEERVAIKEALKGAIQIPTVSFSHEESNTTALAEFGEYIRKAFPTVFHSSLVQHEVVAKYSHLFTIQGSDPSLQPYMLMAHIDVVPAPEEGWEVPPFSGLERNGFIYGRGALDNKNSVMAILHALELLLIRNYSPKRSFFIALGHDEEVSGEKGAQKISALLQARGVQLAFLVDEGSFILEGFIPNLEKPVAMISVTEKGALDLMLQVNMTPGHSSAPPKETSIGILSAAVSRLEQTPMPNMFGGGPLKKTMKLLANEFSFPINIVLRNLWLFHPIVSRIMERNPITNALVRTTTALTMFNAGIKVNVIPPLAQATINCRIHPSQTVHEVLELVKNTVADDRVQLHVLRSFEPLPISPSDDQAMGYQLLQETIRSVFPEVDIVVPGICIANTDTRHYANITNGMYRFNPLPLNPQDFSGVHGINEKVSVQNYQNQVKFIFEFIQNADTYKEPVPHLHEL
Procedure, shortened: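 Murine PM20D1–6xHis-Flag expressed transiently in 293T cells, Flag-M2 purified from serum-free conditioned medium. 10 nmol compound in 100 μl PBS (100 μM) with enzyme or PBS, 1 h at 37 °C; quenched in chloroform:methanol with d31-palmitate internal standard; intact substrate and released fatty acid quantified by LC-MS. Means ± SEM, n=3.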

[2] = Half life in mouse liver microsomes at 1 uM after 60 mins in presence of NADPH by LC-MS/MS analysis; format: ADME, microsome
Procedure, shortened: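 Test compound at 1 μM with 1 mg/mL mouse liver microsomes in 100 mM KPi pH 7.4, 37C with shaking; started with NADPH (1 mM final), -NADPH controls included. Samples at 0, 5, 10, 20, 40, 60 min quenched in 5X acetonitrile, filtered, LC-MS/MS; data log transformed to half-life.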

C2C12 = experiment: Uncoupling activity in mouse C2C12 cells assessed as induction of SLC25-mediated mitochondrial respiration at 50 uM mixed for 2 mins measured after 2 mins post mixing relative to basal oligomycin-treated respiration; format: cell-based
Procedure, shortened: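 C2C12 cells seeded 35,000/well, assayed next day in Seahorse XF24 respiration buffer (DMEM, pyruvate, 20 mM glucose) after 1 h CO2-free. Sequential injections: oligomycin 1 μM, compound 50 μM, FCCP 0.2 μM, rotenone 3 μM final; cycles of 2 min mix, 2 min measure. Cycle 6 set to 100%; maximal respiration over cycles 7–15 reported. n=3–6.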

Mus musculus [3] = experiment: Anti-obesity activity against DIO mouse assessed as blood glucose levels at 25 mg/kg, ip administered daily for 7 consecutive days measured after 2 hrs post last dose (reference value: 204 +/- 7 mg/dl); format: functional
Mus musculus [4] = experiment: Anti-obesity activity against DIO mouse assessed as reduction in body weight gain by measuring net weight change at 5 mg/kg, ip administered daily for 7 consecutive days (reference value: 1.1 +/- 0.1 g); format: functional, organism-based
Mus musculus [5] = experiment: Anti-obesity activity against ip dosed DIO mouse assessed as reduction in body weight gain administered daily for 7 consecutive days; format: functional, organism-based
Mus musculus [6] = experiment: Anti-obesity activity against DIO mouse assessed as reduction in body weight gain by measuring net weight change at 10 mg/kg, ip administered daily for 7 consecutive days (reference value: 1.1 +/- 0.1 g); format: functional
Mus musculus [7] = experiment: Anti-obesity activity against DIO mouse assessed as reduction in body weight gain by measuring net weight change at 25 mg/kg, ip administered daily for 7 consecutive days (reference value: 1.1 +/- 0.1 g); format: functional
Mus musculus [8] = experiment: Anti-obesity activity against DIO mouse assessed as reduction in food intake at 25 mg/kg, ip administered daily for 7 consecutive days; format: functional, organism-based

For CCCCC/C=C\C/C=C\CCCCCCCC(=O)N1Cc2ccccc2[C@H]1C(=O)O, the Stability [1] was “Stable”, the half-life at 1 µM [2] was 1.07 h and the Emax (C2C12) was 185%.

CCCCCCCC/C=C\CCCCCCCC(=O)N1c2ccccc2C[C@H]1C(=O)O gave an Emax (C2C12) of 146%.

In the case of CCCCCCCC/C=C\CCCCCCCC(=O)NCC(=O)NCC(=O)O (Oleoyl-Gly-Gly-OH), the Emax (C2C12) is reported as 206%.

In the case of CCCCC/C=C\C/C=C\CCCCCCCC(=O)N1Cc2ccccc2[C@@H]1C(=O)O, the Activity (Mus musculus [3]) is reported as 172 mg/dL, the Stability [1] is reported as “Stable” and the Activity (Mus musculus [4]) is reported as “inactive”. For the same compound, the half-life at 1 µM [2] was 1.07 h, the Emax (C2C12) was 190% and the Activity (Mus musculus [5]) was “Dose-dependent effect”. For the same compound, the Activity (Mus musculus [6]) was 0.2 g, the Activity (Mus musculus [7]) was -1.2 g and the Activity (Mus musculus [8]) was “inactive”.

CCCCCCCC/C=C\CCCCCCCC(=O)N1CCCC[C@H]1C(=O)O showed an Emax (C2C12) of 174%.

With CCCCCCCC/C=C\CCCCCCCC(=O)N1Cc2ccccc2[C@H]1C(=O)O the Stability [1] was “Stable”, the half-life at 1 µM [2] was 1.07 h and the Emax (C2C12) was 240%.

Work on CCCCCCCCCCCC(=O)N[C@@H](Cc1ccccc1)C(=O)O yielded an Emax (C2C12) of 96%.

CCCCCCCCCCCCCCCCCCCC(=O)N[C@@H](Cc1ccccc1)C(=O)O showed an Emax (C2C12) of 95%.

For CCCCCCCC/C=C\CCCCCCCC(=O)N[C@@H](Cc1ccccc1)C(=O)O, the Emax (C2C12) was 161%.

CCCCCCCC/C=C\CCCCCCCC(=O)NCCc1ccccc1 showed an Emax (C2C12) of 104%.

Work on CCCCCCCC/C=C\CCCCCCCC(=O)NCCC(=O)O yielded an Emax (C2C12) of 185%.

For CCCCCCCCCCC/C=C\CCCCC(=O)N[C@@H](Cc1ccccc1)C(=O)O, the Emax (C2C12) was 110%.

For CCCCCCCC/C=C\CCCCCCCC(=O)N[C@H](Cc1ccccc1)C(=O)O, the Emax (C2C12) was 173%.

Work on CCCCCCCC/C=C\CCCCCCCC(=O)N1CCC[C@H]1C(=O)O yielded an Emax (C2C12) of 182%.

For CCCCC/C=C\C/C=C\C/C=C\C/C=C\CCCC(=O)N[C@@H](Cc1ccccc1)C(=O)O, the Emax (C2C12) was 200%.

With CCCCCCCC/C=C\CCCCCCCC(=O)N[C@@H](Cc1c[nH]c2ccccc12)C(=O)O the Emax (C2C12) was 147%.

For CCCCCCCC/C=C/CCCCCCCC(=O)N[C@@H](Cc1ccccc1)C(=O)O, the Emax (C2C12) was 107%.

For CCCCCCCCCCCCCCCC(=O)N[C@@H](Cc1ccccc1)C(=O)O, the Emax (C2C12) was 180%.

In the case of CCCCCCCC/C=C\CCCCCCCC(=O)N[C@H](C(=O)O)[C@@H](C)CC, the half-life at 1 µM [2] is reported as 0.133 h and the Emax (C2C12) is reported as 167%.

For CCCCCCCC/C=C\CCCCCCCC(=O)N[C@@H](CCC(N)=O)C(=O)O, the Emax (C2C12) was 164%.

CCCCCCCC/C=C\CCCCCCCC(=O)N1Cc2ccccc2C[C@H]1C(=O)O showed an Emax (C2C12) of 187%.

For CCCCCCCC/C=C\CCCCCCCCNC(=O)N[C@@H](Cc1ccccc1)C(=O)O, the Emax (C2C12) was 97%.

CCCCCCCC/C=C\CCCCCCCC(=O)N[C@@H](CC(C)C)C(=O)O showed a half-life at 1 µM [2] of 0.133 h and an Emax (C2C12) of 178%.

In the case of CCCCCCCC/C=C\CCCCCCCCCC(=O)N[C@@H](Cc1ccccc1)C(=O)O, the Emax (C2C12) is reported as 103%.

Compound CCCCCCCC/C=C\CCCCCCCC(=O)N1CCc2ccccc2C1C(=O)O (stereo not drawn) has an Emax (C2C12) of 216%.

CCCCCCCC/C=C\CCCCCCCC(=O)N[C@@H](Cc1ccc(O)cc1)C(=O)O gave a half-life at 1 µM [2] of 0.133 h and an Emax (C2C12) of 105%.

For CCCCC/C=C\C/C=C\CCCCCCCC(=O)N[C@@H](Cc1ccccc1)C(=O)O, the Emax (C2C12) was 218%.

In the case of CCCCCC/C=C\CCCCCCCCCC(=O)N[C@@H](Cc1ccccc1)C(=O)O, the Emax (C2C12) is reported as 115%.

In the case of CCCCCCCCCCCCCCCCCCCCCC(=O)N[C@@H](Cc1ccccc1)C(=O)O, the Emax (C2C12) is reported as 100%.

Work on CC/C=C\C/C=C\C/C=C\C/C=C\C/C=C\CCCC(=O)N[C@@H](Cc1ccccc1)C(=O)O yielded an Emax (C2C12) of 259%.

For CCCCCCCC/C=C\CCCCCCCC(=O)N1Cc2ccccc2[C@@H]1C(=O)O, the Stability [1] was “Stable”, the half-life at 1 µM [2] was 1.07 h and the Emax (C2C12) was 190%.

Compound CCC/C=C\C/C=C\C/C=C\CCCCCCC(=O)N[C@@H](Cc1ccccc1)C(=O)O has an Emax (C2C12) of 109%.

Compound CCCCCCCC/C=C\CCCCCCCCNC(=O)NCC(=O)O has an Emax (C2C12) of 104%.

Work on CCCCCCCC/C=C\CCCCCCCC(=O)N[C@@H](CCC(=O)O)C(=O)O yielded an Emax (C2C12) of 106%.

Work on CC/C=C\C/C=C\C/C=C\C/C=C\C/C=C\C/C=C\CCC(=O)N[C@@H](Cc1ccccc1)C(=O)O yielded an Emax (C2C12) of 166%.

CCCCCCCCCCCCCCCCCC(=O)N[C@@H](Cc1ccccc1)C(=O)O showed an Emax (C2C12) of 148%.
